Reference: ChEMBL document CHEMBL2321702, “Synthesis and antimalarial efficacy of two-carbon-linked, artemisinin-derived trioxane dimers in combination with known antimalarial drugs” (J Med Chem, 2013)

How the values were obtained:
Plasmodium berghei [1] = test: Antimalarial activity against Plasmodium berghei ANKA infected in C57BL/6J mouse assessed as average survival time at 6 mg/kg, po in presence of Mef-HCl (reference value: 7.3 days); assay type: functional
Summary of the method: (§1)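 Male C57BL/6J mice (5 weeks old, about 20 g; four per group) were infected with P. berghei ANKA (2×10^7 parasitized erythrocytes). After 24 h, each received a single 200 μL oral gavage of trioxane 6 mg/kg plus mefloquine hydrochloride 18 mg/kg in 7:3 Tween:EtOH diluted with water. Blood parasitemia was read on day 3, and survival was followed to day 60 against untreated mice.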

Plasmodium berghei [2] = test: Antimalarial activity against Plasmodium berghei ANKA infected in C57BL/6J mouse assessed as suppression of blood parasitemia level at 6 mg/kg, po measured on day 3 relative to vehicle-treated control in presence of mef-HCl; assay type: functional; summary of the method: as §1
Plasmodium berghei [3] = test: Antimalarial activity against Plasmodium berghei ANKA infected in C57BL/6J mouse assessed as average survival time at 6 mg/kg, po in presence of mefloquine (reference value: 8.8 days); assay type: functional; summary of the method: as §1
Plasmodium berghei [4] = test: Antimalarial activity against Plasmodium berghei ANKA infected in C57BL/6J mouse assessed as suppression of blood parasitemia level at 6 mg/kg, po measured on day 3 relative to vehicle-treated control in presence of mefloquine; assay type: functional; summary of the method: as §1
Plasmodium berghei [5] = test: Antimalarial activity against Plasmodium berghei ANKA infected in C57BL/6J mouse assessed as average survival time at 120 mg/kg, po (reference value: 7.3 days); assay type: functional
Summary of the method: (§2)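 Single-dose oral monotherapy without adjuvant, at 120 or 150 mg/kg, given by gavage 24 h after infecting male C57BL/6J mice (four per group) with 2×10^7 P. berghei ANKA-parasitized erythrocytes. Blood parasitemia was measured on day 3 relative to vehicle controls. Survival was recorded over a 60-day study.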

Plasmodium berghei [6] = test: Antimalarial activity against Plasmodium berghei ANKA infected in C57BL/6J mouse assessed as average survival time at 6 mg/kg, po in presence of lumefantrine (reference value: 8.8 days); assay type: functional
Summary of the method: (§3)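 P. berghei ANKA infection (2×10^7 parasitized erythrocytes) in male C57BL/6J mice, four per group. A single oral dose was given 24 h post-infection: trioxane 6 mg/kg plus lumefantrine 18 mg/kg. Day-3 blood parasitemia was compared with vehicle mice, and survival was tracked up to 60 days.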

Plasmodium berghei [7] = test: Antimalarial activity against Plasmodium berghei ANKA infected in C57BL/6J mouse assessed as average survival time at 150 mg/kg, po (reference value: 8.8 days); assay type: functional; summary of the method: as §2
Plasmodium berghei [8] = test: Antimalarial activity against Plasmodium berghei ANKA infected in C57BL/6J mouse assessed as suppression of blood parasitemia level at 150 mg/kg, po measured on day 3 relative to vehicle-treated control; assay type: functional; summary of the method: as §2
Plasmodium berghei [9] = test: Antimalarial activity against Plasmodium berghei ANKA infected in C57BL/6J mouse assessed as suppression of blood parasitemia level at 120 mg/kg, po measured on day 3 relative to vehicle-treated control; assay type: functional; summary of the method: as §2
Plasmodium berghei [10] = test: Antimalarial activity against Plasmodium berghei ANKA infected in C57BL/6J mouse assessed as suppression of blood parasitemia level at 6 mg/kg, po measured on day 3 relative to vehicle-treated control in presence of lumefantrine; assay type: functional; summary of the method: as §3
Mus musculus = test: Toxicity in po dosed C57BL/6J mouse infected with Plasmodium berghei ANKA assessed as average body weight gain measured on day 3 (reference value: 7.7 g); assay type: organism-based; settings: in vivo

| SMILES | MST (Plasmodium berghei [1]) | Activity (Plasmodium berghei [2]) | MST (Plasmodium berghei [3]) | Activity (Plasmodium berghei [4]) | MST (Plasmodium berghei [6]) | Activity (Plasmodium berghei [10]) | also measured |
| --- | --- | --- | --- | --- | --- | --- | --- |
| C[C@H]1[C@@H](/C(C[C@H]2O[C@@H]3O[C@@]4(C)CC[C@H]5[C@H](C)CC[C@@H]([C@H]2C)[C@@]35OO4)=N\O)O[C@@H]2O[C@@]3(C)CC[C@H]4[C@H](C)CC[C@@H]1[C@@]24OO3 | 52.5 days | >99.9% | – | – | – | – | – |
| COP(=O)(OC)O/N=C(/C[C@H]1O[C@@H]2O[C@@]3(C)CC[C@H]4[C@H](C)CC[C@@H]([C@H]1C)[C@@]24OO3)[C@H]1O[C@@H]2O[C@@]3(C)CC[C@H]4[C@H](C)CC[C@@H]([C@H]1C)[C@@]24OO3 | 56 days | >99.9% | – | – | – | – | – |
| CO/N=C(\C[C@H]1O[C@@H]2O[C@@]3(C)CC[C@H]4[C@H](C)CC[C@@H]([C@H]1C)[C@@]24OO3)[C@H]1O[C@@H]2O[C@@]3(C)CC[C@H]4[C@H](C)CC[C@@H]([C@H]1C)[C@@]24OO3 | – | – | 37 days | >99.9% | – | – | – |
| C[C@H]1[C@@H](/C(C[C@H]2O[C@@H]3O[C@@]4(C)CC[C@H]5[C@H](C)CC[C@@H]([C@H]2C)[C@@]35OO4)=N\OCC2CC2)O[C@@H]2O[C@@]3(C)CC[C@H]4[C@H](C)CC[C@@H]1[C@@]24OO3 | – | – | 41 days | >99.9% | – | – | – |
| C=CCO/N=C(/C[C@H]1O[C@@H]2O[C@@]3(C)CC[C@H]4[C@H](C)CC[C@@H]([C@H]1C)[C@@]24OO3)[C@H]1O[C@@H]2O[C@@]3(C)CC[C@H]4[C@H](C)CC[C@@H]([C@H]1C)[C@@]24OO3 | 40.3 days | >99.9% | 49 days | >99.9% | 41.3 days | >99.9% | MST (Plasmodium berghei [5]): 40.3 days; MST (Plasmodium berghei [7]): 46.8 days; Activity (Plasmodium berghei [8]): >99%; Activity (Plasmodium berghei [9]): >99.9% |
| C[C@H]1[C@@H](/C(C[C@H]2O[C@@H]3O[C@@]4(C)CC[C@H]5[C@H](C)CC[C@@H]([C@H]2C)[C@@]35OO4)=N\OC(C)(C)C)O[C@@H]2O[C@@]3(C)CC[C@H]4[C@H](C)CC[C@@H]1[C@@]24OO3 | – | – | – | >99.9% | – | – | – |
| CCOP(=O)(OCC)O/N=C(/C[C@H]1O[C@@H]2O[C@@]3(C)CC[C@H]4[C@H](C)CC[C@@H]([C@H]1C)[C@@]24OO3)[C@H]1O[C@@H]2O[C@@]3(C)CC[C@H]4[C@H](C)CC[C@@H]([C@H]1C)[C@@]24OO3 | 21.5 days | >99.9% | – | – | – | – | – |
| C#CCO/N=C(/C[C@H]1O[C@@H]2O[C@@]3(C)CC[C@H]4[C@H](C)CC[C@@H]([C@H]1C)[C@@]24OO3)[C@H]1O[C@@H]2O[C@@]3(C)CC[C@H]4[C@H](C)CC[C@@H]([C@H]1C)[C@@]24OO3 | 60 days | >99.9% | – | >99.9% | 60 days | >99.9% | Activity (Mus musculus): 12 g; MST (Plasmodium berghei [7]): 46.8 days; Activity (Plasmodium berghei [8]): >99.9% |
| CO/N=C(/C[C@H]1O[C@@H]2O[C@@]3(C)CC[C@H]4[C@H](C)CC[C@@H]([C@H]1C)[C@@]24OO3)[C@H]1O[C@@H]2O[C@@]3(C)CC[C@H]4[C@H](C)CC[C@@H]([C@H]1C)[C@@]24OO3 | 60 days | >99.9% | 49 days | >99.9% | 26.3 days | >99.9% | Activity (Mus musculus): 10.7 g; MST (Plasmodium berghei [7]): 8.3 days; Activity (Plasmodium berghei [8]): 98% |
| CO[C@H]1O[C@@H]2O[C@@]3(C)CC[C@H]4[C@H](C)CC[C@@H]([C@H]1C)[C@@]24OO3 [ARTEMETHER] | 40 days | >99.9% | – | >99.9% | 19 days | >99.9% | – |
| C[C@H]1[C@@H](C(=O)C[C@H]2O[C@@H]3O[C@@]4(C)CC[C@H]5[C@H](C)CC[C@@H]([C@H]2C)[C@@]35OO4)O[C@@H]2O[C@@]3(C)CC[C@H]4[C@H](C)CC[C@@H]1[C@@]24OO3 | – | >99.9% | – | – | – | – | – |
| C[C@H]1[C@@H](/C(C[C@H]2O[C@@H]3O[C@@]4(C)CC[C@H]5[C@H](C)CC[C@@H]([C@H]2C)[C@@]35OO4)=N\OC(=O)N(C)C)O[C@@H]2O[C@@]3(C)CC[C@H]4[C@H](C)CC[C@@H]1[C@@]24OO3 | – | >99.9% | – | – | – | – | – |
| CC(=O)O/N=C(/C[C@H]1O[C@@H]2O[C@@]3(C)CC[C@H]4[C@H](C)CC[C@@H]([C@H]1C)[C@@]24OO3)[C@H]1O[C@@H]2O[C@@]3(C)CC[C@H]4[C@H](C)CC[C@@H]([C@H]1C)[C@@]24OO3 | – | >99.9% | – | – | – | – | – |
